This is an account of results in PubChem BioAssay AID588621 (Sanford-Burnham Center for Chemical Genomics, 2011).

Each structure is given as a SMILES string. In all, about 360,000 compounds went through this assay and about 890 (0.25%) were called active. The sample holds actives, similar compounds and a random draw of the others, so the mix is not that of the screen. Values without a mark were called inactive.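 How the source made its calls: active means inhibition at 20 µM, scaled per plate between control wells, above about 37% (limit read from the data); inactive means the rest.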

The target of this test is Tyrosine-protein phosphatase non-receptor type 5 (Homo sapiens) (UniProt P54829). In words: inhibition of human PTPN5 enzyme activity – biochemical, fluorescence intensity, uHTS, primary screen (AID 588621).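 Further: 0% = DMSO with enzyme and substrate and 100% = substrate only without enzyme.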 The settings on record: recombinant STEP, OMFP fluorogenic substrate, at 20 µM, active compounds read high. An outline of the steps: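 Also added – OMFP at 25 µM · Test system – STEP tyrosine phosphatase · Technique – FITC-channel fluorescence of OMFP product · Schedule – 20 min at room temperature, dark · Evaluation – control-normalized % inhibition with plate pattern correction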
Sequence of Tyrosine-protein phosphatase non-receptor type 5 (Homo sapiens) (P54829 whole entry, looked up): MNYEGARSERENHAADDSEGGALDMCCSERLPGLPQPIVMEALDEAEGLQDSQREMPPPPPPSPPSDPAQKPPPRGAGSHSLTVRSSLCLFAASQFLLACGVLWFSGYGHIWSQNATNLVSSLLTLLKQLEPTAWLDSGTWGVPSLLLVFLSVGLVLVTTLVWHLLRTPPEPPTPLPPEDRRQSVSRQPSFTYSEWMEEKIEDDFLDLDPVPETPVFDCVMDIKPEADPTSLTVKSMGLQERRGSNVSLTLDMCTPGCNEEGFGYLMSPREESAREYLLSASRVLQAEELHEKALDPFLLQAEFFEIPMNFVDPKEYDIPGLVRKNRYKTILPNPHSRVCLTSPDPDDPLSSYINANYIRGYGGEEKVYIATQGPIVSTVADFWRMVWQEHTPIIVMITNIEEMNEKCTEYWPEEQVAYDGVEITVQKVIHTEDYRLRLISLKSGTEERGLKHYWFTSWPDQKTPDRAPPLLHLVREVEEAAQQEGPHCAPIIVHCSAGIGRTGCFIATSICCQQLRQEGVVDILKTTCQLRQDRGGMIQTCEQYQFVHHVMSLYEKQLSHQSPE
What is called inhibition is the relative decrease from the control value, in per cent. On to `O=C1CCC(CCC(=O)N2CCCC(C(=O)c3ccc(Cl)cc3)C2)=NN1` (stereo unspecified), for which the inhibition was -3.2%. Next, `CCOc1ccc(N(CC(=O)NCC2CCCO2)S(=O)(=O)c2ccc(C)cc2)cc1` (stereo unspecified): 0.9%; `O=C(CCS(=O)(=O)c1ccc2c(c1)NC(=O)CS2)NCc1ccccc1Cl`: 1.6%; `COC(=O)c1cc2occc2n1Cc1nc(-c2ccccc2C)oc1C`: -0.6%. With `CCc1ccc(C(=O)CSc2nnc(C)c(=O)[nH]2)cc1`, the inhibition is -1%. On to `O=C(COC(=O)COc1cccc(F)c1)NCC1CCCCC1`, for which the inhibition is -3.8%.

As to `COc1ccc(/C=N/Nc2ccccc2C(=O)O)cc1`, the inhibition is 42.5% (active).

As for `Cc1ccc(-n2c(SCC(=O)NCc3ccc4c(c3)OCO4)nnc2-c2cccnc2)c(C)c1`, the inhibition is -2.7%. `O=C(c1cc2ccccc2s1)N1CCN(c2ccccn2)CC1`: the inhibition was -0.1%. The same measure for `Cc1ccccc1C#CC1=CC(=O)CC(C)(C)C1`: 0.4%; for `COCc1c(C(=O)N/N=C/C2CC=CCC2)nnn1-c1nonc1N` (stereo unspecified): 44.4% (active).

Consider `O=S1(=O)CSCS(=O)(=O)C1`, for which the inhibition was 2.4%. The same measure for `Cc1ccn2c(=O)nc(SCC(=O)NCc3ccc(F)cc3)nc2c1`: 0.1%. Consider `CCCCc1nccn1CCn1ccnc1CCCC`, for which the inhibition was 1.5%. The same measure for `Cc1[nH]c2ccccc2c1C(=O)C(=O)NCc1nnnn1-c1cccc(F)c1`: 0.6%; for `Cc1ccnc(NS(=O)(=O)c2ccc(NC(=O)c3ccc(S(=O)(=O)N(C)C)cc3)cc2)n1`: 10.2%. Next, `Cc1nc2ccc(NC(=S)N3CCC(C)CC3)cc2nc1C`: 2.1%.

`CCOc1cc(CO)ccc1OCC(=O)N1CCCCC1`: the inhibition is -1.4%. Take `Cc1c(CCC(=O)O)c(=O)oc2c(C)c(OCc3ccccc3Cl)ccc12`: the inhibition is 98.9% (active). For the compound `COc1ccccc1NC(=O)C(C)OC(=O)CC1CCCC1` (stereo unspecified), the inhibition was -2.3%. Consider `Cc1ccc(-c2csc(N3CCN(c4cc5c(cc4Cl)nc(-c4ccncc4)n5CCOCCO)CC3)n2)cc1`, for which the inhibition was 2.3%.
